These results are taken from ChEMBL document CHEMBL1152210, “Synthesis and biological evaluation of alkoxycoumarins as novel nematicidal constituents” (Bioorg Med Chem Lett, 2008).

Data set [1] has as its system Bursaphelenchus xylophilus. Kind of data set: Nematicidal activity against Bursaphelenchus xylophilus measured per cotton ball after 4 days by serial dilution method. The data set is classed as functional. An outline of the steps:
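Cotton ball (5 mm), loaded with test compound or solvent and vacuum-dried, set on 4-day Botrytis cinerea mycelia grown on Czapek-Dox agar at 21 °C. 100 µl B. xylophilus suspension (ca. 15,000/ml in distilled water) injected into the ball; dish held at 26 °C for 4 days. Mycelial consumption scored; MED is the lowest active dose by serial dilution, top dose 160 µg/ball. Survival confirmed by methylene blue staining.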

The next data set relates to Artemia salina. Kind of data set: Toxicity in Artemia salina after 24 hrs by serial dilution method. The data set is classed as organism-based. Particulars: in vivo.
In a further data set the test system is Oryzias latipes. Kind of data set: Toxicity in Oryzias latipes after 24 hrs by serial dilution method. The data set is classed as organism-based. Particulars: in vivo.

The source made the active and inactive calls. No cut-off for these calls is given here. A value given as a limit tells only on which side of the number the result lay.

The term LC50 denotes the concentration that kills 50% of the test population. A higher LC50 goes with a less lethal substance.

With `CCCCOc1cccc2oc(=O)ccc12`, the MED in data set [1] was determined as 40 µg.

In data set [1], `C/C1=C\C[C@@H]2C[C@@H](C[C@]3(CC[C@H](C)[C@@H](C)O3)O2)OC(=O)[C@@H]2CC[C@@H](O)[C@H]3OC/C(=C\C=C\[C@H](C)C1)[C@]32O` [MILBEMECTIN] returned an MED of 0.6 µg. For the same compound, in the data set with Artemia salina, the 50% lethal concentration (LC50) was 0.1 ppm and the LC100 is given as 0.6 ppm. In the data set with Oryzias latipes, this compound came in with an LC50 of 0.06 ppm and an LC100 of 0.25 ppm.

With `O=c1ccc2ccccc2o1` [COUMARIN], in data set [1], the MED stood at 80 µg. In the data set on Artemia salina, this compound returned an LC50 above 80 ppm and an LC100 above 80 ppm. Further, in the data set with Oryzias latipes, the LC50 is recorded as 38 ppm and the LC100 turned out to be 50 ppm.

`COc1cccc2oc(=O)ccc12` displayed an MED in data set [1] of 20 µg. In the data set with Artemia salina, this compound showed an LC50 of 30 ppm and an LC100 of 20 ppm. For the same compound, in the data set with Oryzias latipes, the 50% lethal concentration (LC50) came to 38 ppm and the LC100 is on record as 50 ppm.

For `COc1cc(=O)oc2ccccc12`, in data set [1], the result was inactive. The LC50 in the data set on Artemia salina came out at 60 ppm; in the data set on Oryzias latipes it was 75 ppm. Also, the values for the LC100 in the data set with Artemia salina and in the data set with Oryzias latipes were above 80 ppm and 100 ppm, respectively.

For the compound `O=c1ccc2c(O)cccc2o1`, in data set [1], the result was inactive.

Take `CCCCCOc1cccc2oc(=O)ccc12`: the MED in data set [1] is 40 µg.

In data set [1], `CCCOc1cccc2oc(=O)ccc12` registered an MED of 20 µg.

As for `CCCCCCCCOc1cccc2oc(=O)ccc12`, the MED in data set [1] came out at 40 µg.

The compound `CCCCCCCCCc1cccc(O)c1` showed an MED in data set [1] of 2.5 µg. In addition, the values for the LC50 with Artemia salina and in the data set on Oryzias latipes were 0.6 ppm and 7.5 ppm, respectively. The LC100 worked out at 1.3 ppm in the data set on Artemia salina and 10 ppm in the data set with Oryzias latipes.

`O=C(O)/C=C/c1ccccc1O`: in data set [1], the outcome was inactive.

In data set [1], `CCCCCCCCCCCc1cccc(O)c1` registered an MED of 5 µg. In the data set on Artemia salina, the LC50 is listed as 1 ppm and the LC100 amounted to 1.3 ppm. In addition, in the data set with Oryzias latipes, the LC50 is listed as 3.8 ppm and the LC100 worked out at 5 ppm.

Compound `COc1cccc2ccc(=O)oc12` gave an MED in data set [1] of 80 µg. In the data set with Artemia salina, this compound returned an LC50 above 80 ppm and an LC100 above 80 ppm. Also, in the data set on Oryzias latipes, the LC50 was 100 ppm and the LC100 is above 100 ppm.

In data set [1], `CCOc1cccc2oc(=O)ccc12` returned an MED of 10 µg. Also, the LC50 in the data set with Artemia salina is above 80 ppm; in the data set with Oryzias latipes, 75 ppm. The LC100 in the data set on Artemia salina was above 80 ppm; with Oryzias latipes, 100 ppm.

`C=CCOc1cccc2oc(=O)ccc12`: the outcome in data set [1] was inactive.

In data set [1], `COc1cc2ccccc2oc1=O` came in with an MED of 80 µg. Further, the LC50 with Artemia salina is reported as above 80 ppm; in the data set with Oryzias latipes, above 100 ppm. Besides, the results for the LC100 with Artemia salina and in the data set on Oryzias latipes were above 80 ppm and above 100 ppm, respectively.

`COc1ccc2oc(=O)ccc2c1`: the MED in data set [1] is 80 µg. Further, in the data set on Artemia salina, the LC50 is recorded as above 80 ppm and the LC100 is listed as above 80 ppm. In the data set with Oryzias latipes, this compound displayed a 50% lethal concentration (LC50) of 75 ppm and an LC100 of 100 ppm.

Turning to `O=c1ccc2c(OCc3ccccc3)cccc2o1`, in data set [1], the MED stood at 80 µg.

In data set [1], `COc1cc(OC)c2ccc(=O)oc2c1` [CITROPTEN] returned an MED of 20 µg.

Consider `COc1ccc2ccc(=O)oc2c1` [HERNIARIN], for which the MED in data set [1] was determined as 40 µg. Moreover, the LC100 was found to be 80 ppm in the data set on Artemia salina and 75 ppm in the data set on Oryzias latipes.
